Test results as given in publication PMC9891086 (RSC Advances, 2023).

Tests used:
[1] = test system: HepG2 cells; assay: MTT cytotoxic activity assay against HepG2 cells; assay type: cell-based; settings: Homo sapiens, HepG2, 48 h, read-out: IC50 inhibitory effect on HepG2 cells
Procedure, shortened: (§1)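 Cells seeded at 5 × 10^3 per well and grown 24 h, then exposed to a range of test compound concentrations for 48 h. Vehicle control was 0.1% DMSO and the positive control was adriamycin (10 μM). MTT was added from a 5 mg mL−1 stock for 4 h, and formazan was dissolved in DMSO. Viability was read at 490 nm, in three replicates per treatment.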

[2] = molecular target: T1, COX-2 (Homo sapiens, UniProt P35354); assay: biochemical
T1 sequence (P35354 18-604): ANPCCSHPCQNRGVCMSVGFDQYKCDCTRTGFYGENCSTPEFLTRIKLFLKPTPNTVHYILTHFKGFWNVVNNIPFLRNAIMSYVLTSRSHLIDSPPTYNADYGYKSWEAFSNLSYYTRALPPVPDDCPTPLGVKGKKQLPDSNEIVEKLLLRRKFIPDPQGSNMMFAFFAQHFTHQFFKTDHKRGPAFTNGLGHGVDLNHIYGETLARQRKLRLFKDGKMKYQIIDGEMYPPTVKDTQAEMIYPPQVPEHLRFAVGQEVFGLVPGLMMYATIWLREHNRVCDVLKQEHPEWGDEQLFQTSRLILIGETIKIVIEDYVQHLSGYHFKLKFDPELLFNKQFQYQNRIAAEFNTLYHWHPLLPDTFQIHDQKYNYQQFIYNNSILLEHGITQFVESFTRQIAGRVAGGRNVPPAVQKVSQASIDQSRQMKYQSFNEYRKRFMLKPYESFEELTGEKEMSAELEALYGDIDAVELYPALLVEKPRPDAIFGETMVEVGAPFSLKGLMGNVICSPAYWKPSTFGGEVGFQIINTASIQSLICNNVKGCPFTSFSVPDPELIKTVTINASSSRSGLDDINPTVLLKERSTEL

[3] = test system: Caco-2 cells; assay: MTT cytotoxic activity assay against Caco-2 cells; assay type: cell-based; settings: Homo sapiens, Caco-2, 48 h, read-out: IC50 inhibitory effect on Caco-2 cells
Procedure, shortened: as §1

Question: CCCCCCCCC/C=C\CCCCCCCCC(=O)O [Compound 1, cis-10-eicosaenoic acid] was tested. Which IC50 [1] did it give?
Answer: Its IC50 is 25 ± 1.08 µM.

Question: What about the IC50 [2] of the same molecule?
Answer: The IC50 was 10.8 ± 0.3 µM.

Question: With CC[C@H](CC[C@@H](C)[C@H]1CC[C@H]2[C@@H]3CC(=O)C4=CC(=O)CC[C@]4(C)[C@H]3CC[C@]12C)C(C)C [Compound 3, stigmast-4-en-3,6-dione] as the molecule, how does the IC50 [2] read?
Answer: The IC50 was 67.9 ± 6.21 µM.

Question: What does the source list for COc1cc(O)c(C(C)=O)c(OC)c1 [Compound 5, xanthoxylin]?
Answer: IC50 [1]: 8.21 ± 1.12 µM; IC50 [2]: 123 ± 10.5 µM

Question: Which IC50 [2] does the source give for N[C@H]1CCC=C[C@H]1C(=O)O [Compound 14, (1R,6S)-6-aminocyclohex-2-ene-1-carboxylic acid] here?
Answer: Its IC50 is 19.3 ± 3.58 µM.

Question: With c1cncc([C@@H]2CCCCN2)c1 [Compound 15, anabasine] as the molecule, how does the IC50 [2] read?
Answer: The IC50 was 150 ± 11 µM.

Question: For Oc1ccccc1CN1CCCC[C@H]1c1cccnc1 [Compound 16, (2S)-N-hydroxybenzylanabasine], which IC50 [2] is on record?
Answer: The IC50 was 24.2 ± 1.2 µM.

Question: With O=c1cc[nH]c(=O)[nH]1 [Compound 21, uracil] as the molecule, how does the IC50 [1] read?
Answer: The IC50 was 78.5 ± 4.41 µM.

Question: And the IC50 [2]?
Answer: The IC50 was 146 ± 11 µM.

Question: What about the IC50 [3] of the same molecule?
Answer: Its IC50 is 86 ± 2.96 µM.

Question: For O=C1N[C@@H](O)C(O)=C1O [Compound 23, (S)-3,4,5-trihydroxy-1H-pyrrol-2 (5H)-one], which IC50 [2] is on record?
Answer: The IC50 was 149 ± 10 µM.

Question: How did the IC50 [2] turn out when OCc1ccccc1O[C@@H]1O[C@H](CO)[C@@H](O)[C@H](O)[C@H]1O [Compound 25, salicin] was run?
Answer: Its IC50 is 162 ± 10 µM.
